Assay outcomes deposited in PubChem BioAssay by Sanford-Burnham Center for Chemical Genomics.
HKDC1 act – HKDC1 (human) hexokinase activation; Q2TB90; recombinant HKDC1, G6PDH/diaphorase resazurin fluorescence; stronger effect = lower value; activity change, negative = activation, % at 20 µM; actives 0.056% (n = 340,000); AID 493187;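 active = activation of 40% or more at 20 µM, a change of -40% or lower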
Target sequence (Q2TB90 whole entry, looked up): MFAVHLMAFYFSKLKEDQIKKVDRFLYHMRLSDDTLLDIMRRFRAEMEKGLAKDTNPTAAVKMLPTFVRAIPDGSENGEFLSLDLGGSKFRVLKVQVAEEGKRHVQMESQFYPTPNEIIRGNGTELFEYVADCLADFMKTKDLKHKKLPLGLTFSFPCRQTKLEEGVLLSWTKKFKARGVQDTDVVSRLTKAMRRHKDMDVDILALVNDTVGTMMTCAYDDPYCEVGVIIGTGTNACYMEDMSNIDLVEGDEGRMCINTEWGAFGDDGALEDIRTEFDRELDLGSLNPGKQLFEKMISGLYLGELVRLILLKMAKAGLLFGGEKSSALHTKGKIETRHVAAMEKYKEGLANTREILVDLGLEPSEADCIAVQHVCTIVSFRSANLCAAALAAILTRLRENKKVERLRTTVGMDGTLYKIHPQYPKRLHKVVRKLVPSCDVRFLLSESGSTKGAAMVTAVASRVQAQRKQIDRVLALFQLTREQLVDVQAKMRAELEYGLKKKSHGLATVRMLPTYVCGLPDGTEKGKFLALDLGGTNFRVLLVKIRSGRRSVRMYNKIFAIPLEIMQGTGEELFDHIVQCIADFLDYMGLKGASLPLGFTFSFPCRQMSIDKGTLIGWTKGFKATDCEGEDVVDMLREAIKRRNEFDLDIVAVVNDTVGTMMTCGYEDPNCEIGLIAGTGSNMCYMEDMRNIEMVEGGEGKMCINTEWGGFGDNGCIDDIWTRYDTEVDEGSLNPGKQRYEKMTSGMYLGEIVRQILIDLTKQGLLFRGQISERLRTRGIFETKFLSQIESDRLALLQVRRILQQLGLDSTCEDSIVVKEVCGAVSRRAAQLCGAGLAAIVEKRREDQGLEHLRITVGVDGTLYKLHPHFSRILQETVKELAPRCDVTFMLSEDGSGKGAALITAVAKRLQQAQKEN
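Signal: coupled resazurin-to-resorufin fluorescence, Ex 525/Em 613 nm. Test system: in-house human HKDC1 enzyme, G6PDH and diaphorase coupling enzymes. Quantity: HKDC1 5 µg/mL. Timing: 90 min reaction at room temperature, dark.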
Numbers without * were called inactive. These entries were drawn from the full list.

SMILES	HKDC1 act
Cc1ccc2c(C)c3ccc4ccccc4c3c[n+]2c1	-52.8*
CCn1nc(-c2ccccc2)nc2c(=O)n(C)c(=O)nc1-2	-83.0*
Cc1cccc(N2C(=O)NC(=O)/C(=C\c3cc(C)n(-c4sc5c(c4C#N)CCCC5)c3C)C2=O)c1C	72.4
O=C1NC(=S)NC(=O)C1=Cc1ccc2c(c1)CCN2CCCCl	59.0
O=C1NC(=S)N(c2ccc(F)cc2)C(=O)/C1=C\c1ccoc1	50.9
O=c1nc(/C=C/c2ccc(Cl)cc2Cl)cc(C(F)(F)F)[nH]1	35.1
O=c1c2ccccc2[se]n1-c1ccccc1	-115.9*
N#CC1=C(N)Oc2c(c(=O)sc3ccccc23)C1c1ccncc1 (centres undefined)	-57.7*
Cc1ccc(OP2(=O)Nc3cc(C)c(C)cc3S2)cc1 (centres undefined)	-40.7*
COc1ccc(/C=C2\C(=O)NC(=S)N(C)C2=O)cc1C	36.4
O=C1CC=C2C3CC4N(CCC45c4cc(O)c(O)cc4N1C25)CC3=CCBr (centres undefined)	44.6
Nc1cnn(-c2ccccc2)c(=O)c1Cl	44.7
COC(=O)C1=C(C(=O)OC)SC2(S1)C(C(=O)OC)=C(C(=O)OC)Sc1c2ssc1=O	-108.7*
COc1cc(O)cc2c1cc([N+](=O)[O-])c1c(C(=O)O)cc3c(c12)OCO3	35.8
COC(=O)C1CN(C#N)N(c2ccc(Cl)cc2)C12c1ccccc1-c1ccccc12 (centres undefined)	87.2
N#CC(C#N)=Cc1ccc(C=C(C#N)C#N)cc1	37.6
CC[C@H](C)/C=C(C)/C=C/C1=CC2=C(Cl)C(=O)[C@@](C)(OC(C)=O)C(=O)C2=CO1	62.8
Cc1cc(O)c2c(c1)C(=O)C13C(=C2O)C(=O)[C@H]2[C@@H](O)[C@@H]1[C@H]1[C@H](O)[C@@H]3C(=O)C3=C(O)c4c(O)cc(C)cc4C(=O)C312 (some centres undefined)	67.4
Cc1cc(/C=C2\C(=O)NC(=O)N(c3ccc(Cl)cc3)C2=O)c(C)n1-c1sc2c(c1C#N)CCCC2	68.9
